According to ChEMBL document CHEMBL4689842, “EUbOPEN Chemogenomics Library wave 1” (2021):

Columns and labels:
Fibroblast = experiment: Incucyte cell viability with human fibroblast; assay type: toxicity, cell-based; conditions: 10 µM, compound concentration 10 uM; further: filed as whole numbers so only -1 and 0 and 1 occur
HEK-293T = experiment: Multiplex assay against HEK293T; assay type: toxicity, cell-based; conditions: human;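 on Population Tubulin-Different-Phenotype (%): share of the cells with healthy nuclei that show this phenotype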
How it was run: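 Values for tubulin, mitochondrial-mass and membrane-permeability phenotypes are per cents of cells with healthy nuclei. These cells were identified by CellPathfinder machine-learning gating of live cells that had been stained at seeding with Hoechst33342, BioTracker Green Microtubule Cytoskeleton Dye, MitoTracker Red and Annexin V Alexa Fluor 680 and imaged on a CQ1 microscope at 37°C and 5% CO2 after compound addition. The gating first set Hoechst high-intensity objects apart from normal cells, then split normal cells into healthy, pyknosed or fragmented nuclei, and pyknosed cells into mitotic or apoptotic.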

[1] = 12 h, 1 µM, compound concentration 1 uM, replicate 1
[2] = 12 h, 1 µM, compound concentration 1 uM, replicate 2
[3] = 12 h, 10 µM, compound concentration 10 uM, replicate 1
[4] = 12 h, 10 µM, compound concentration 10 uM, replicate 2
[5] = 24 h, 1 µM, compound concentration 1 uM, replicate 1
[6] = 24 h, 1 µM, compound concentration 1 uM, replicate 2
[7] = 24 h, 10 µM, compound concentration 10 uM, replicate 1

CC(C)c1cc(Nc2nc(N3CCC[C@H](N)C3)ncc2C(N)=O)cc(C(C)C)n1
Growth Rate (Fibroblast; 0 h, replicate number 1, timepoint 0 hours): 0
Growth Rate (Fibroblast; 6 h, replicate number 1, timepoint 6 hours): 1
Growth Rate (Fibroblast; 6 h, replicate number 2, timepoint 6 hours): 0
Growth Rate (Fibroblast; 12 h, replicate number 1, timepoint 12 hours): 1
Growth Rate (Fibroblast; 12 h, replicate number 2, timepoint 12 hours): 0
Growth Rate (Fibroblast; 18 h, replicate number 1, timepoint 18 hours): 0
Growth Rate (Fibroblast; 24 h, replicate number 1, timepoint 24 hours): 0
Population Apoptotic (%) (HEK-293T; [1]): 61%
Population Fragmented Nuclei (%) (HEK-293T; [1]): 9%
Population Healthy Nuclei (%) (HEK-293T; [1]): 30%
Population Hoechst High Intensity Objects (%) (HEK-293T; [1]): 11%
Population Membrane Permeable-Phenotype (%) (HEK-293T; [1]): 9%
Population Mitochondria Different-Phenotype (%) (HEK-293T; [1]): 95%
Population Mitotic Cells (%) (HEK-293T; [1]): 38%
Population Normal (%) (HEK-293T; [1]): 88%
Population Pyknosed Nuclei (%) (HEK-293T; [1]): 60%
Population Tubulin-Different-Phenotype (%) (HEK-293T; [1]): 100%
Total Cell Count (HEK-293T; [1]): 225
Population Apoptotic (%) (HEK-293T; [2]): 52%
Population Fragmented Nuclei (%) (HEK-293T; [2]): 5%
Population Healthy Nuclei (%) (HEK-293T; [2]): 26%
Population Hoechst High Intensity Objects (%) (HEK-293T; [2]): 7%
Population Membrane Permeable-Phenotype (%) (HEK-293T; [2]): 8%
Population Mitochondria Different-Phenotype (%) (HEK-293T; [2]): 91%
Population Mitotic Cells (%) (HEK-293T; [2]): 47%
Population Normal (%) (HEK-293T; [2]): 92%
Population Pyknosed Nuclei (%) (HEK-293T; [2]): 68%
Population Tubulin-Different-Phenotype (%) (HEK-293T; [2]): 97%
Total Cell Count (HEK-293T; [2]): 140
Population Apoptotic (%) (HEK-293T; [3]): 88%
Population Healthy Nuclei (%) (HEK-293T; [3]): 6%
Population Hoechst High Intensity Objects (%) (HEK-293T; [3]): 18%
Population Membrane Permeable-Phenotype (%) (HEK-293T; [3]): 0%
Population Mitochondria Different-Phenotype (%) (HEK-293T; [3]): 93%
Population Mitotic Cells (%) (HEK-293T; [3]): 11%
Population Normal (%) (HEK-293T; [3]): 81%
Population Pyknosed Nuclei (%) (HEK-293T; [3]): 86%
Population Tubulin-Different-Phenotype (%) (HEK-293T; [3]): 43%
Total Cell Count (HEK-293T; [3]): 313
Population Apoptotic (%) (HEK-293T; [4]): 64%
Population Fragmented Nuclei (%) (HEK-293T; [4]): 7%
Population Healthy Nuclei (%) (HEK-293T; [4]): 5%
Population Hoechst High Intensity Objects (%) (HEK-293T; [4]): 5%
Population Membrane Permeable-Phenotype (%) (HEK-293T; [4]): 10%
Population Mitochondria Different-Phenotype (%) (HEK-293T; [4]): 90%
Population Mitotic Cells (%) (HEK-293T; [4]): 35%
Population Normal (%) (HEK-293T; [4]): 94%
Population Pyknosed Nuclei (%) (HEK-293T; [4]): 87%
Population Tubulin-Different-Phenotype (%) (HEK-293T; [4]): 40%
Total Cell Count (HEK-293T; [4]): 206
Population Apoptotic (%) (HEK-293T; [5]): 65%
Population Fragmented Nuclei (%) (HEK-293T; [5]): 8%
Population Healthy Nuclei (%) (HEK-293T; [5]): 28%
Population Hoechst High Intensity Objects (%) (HEK-293T; [5]): 14%
Population Membrane Permeable-Phenotype (%) (HEK-293T; [5]): 5%
Population Mitochondria Different-Phenotype (%) (HEK-293T; [5]): 94%
Population Mitotic Cells (%) (HEK-293T; [5]): 34%
Population Normal (%) (HEK-293T; [5]): 85%
Population Pyknosed Nuclei (%) (HEK-293T; [5]): 63%
Population Tubulin-Different-Phenotype (%) (HEK-293T; [5]): 91%
Total Cell Count (HEK-293T; [5]): 234
Population Apoptotic (%) (HEK-293T; [6]): 62%
Population Fragmented Nuclei (%) (HEK-293T; [6]): 9%
Population Healthy Nuclei (%) (HEK-293T; [6]): 40%
Population Hoechst High Intensity Objects (%) (HEK-293T; [6]): 5%
Population Membrane Permeable-Phenotype (%) (HEK-293T; [6]): 9%
Population Mitochondria Different-Phenotype (%) (HEK-293T; [6]): 89%
Population Mitotic Cells (%) (HEK-293T; [6]): 37%
Population Normal (%) (HEK-293T; [6]): 94%
Population Pyknosed Nuclei (%) (HEK-293T; [6]): 49%
Population Tubulin-Different-Phenotype (%) (HEK-293T; [6]): 96%
Total Cell Count (HEK-293T; [6]): 170
Population Apoptotic (%) (HEK-293T; [7]): 90%
Population Fragmented Nuclei (%) (HEK-293T; [7]): 14%
